# Source: ChEMBL document CHEMBL4665651, “Design, synthesis, and biological evaluation of some novel 4-aminoquinazolines as Pan-PI3K inhibitors” (Bioorg Med Chem, 2019)
# Active and inactive are the calls of the source. No cut-off for these calls is given here.
# Tests used:
# MCF7 [1] = assay: Induction of apoptosis in human MCF7 cells assessed as nuclear fragmentation at 0.2 to 0.8 uM incubated for 48 hrs by Hoechst 33342 staining based fluorescence microscopic analysis; format: functional, cell-based; settings: dose microM 0.2-0.8, time 48.0 hrs
# How it was run: (§1)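 MCF-7 cells seeded at 2×10⁵ per well in 6-well plates and allowed to settle 12 h. Treated 48 h, with medium-only controls. Stained with Hoechst 33342 for 30 min, washed, and nuclear morphology imaged by fluorescence microscopy.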
# MCF7 [2] = assay: Induction of apoptosis in human MCF7 cells assessed as early apoptotic cells at 0.4 uM incubated for 48 hrs by annexin V-FITC and propidium iodide staining based flow cytometry analysis (reference value: 2.7 %); format: functional
# MCF7 [3] = assay: Induction of apoptosis in human MCF7 cells assessed as chromatin condensation at 0.2 to 0.8 uM incubated for 48 hrs by Hoechst 33342 staining based fluorescence microscopic analysis; format: functional, cell-based; settings: dose microM 0.2-0.8, time 48.0 hrs; how it was run: as §1
# HUVEC = assay: Cytotoxicity against HUVEC cells assessed as reduction in cell viability incubated for 72 hrs by SRB assay; format: cell-based; settings: Homo sapiens
# How it was run: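 Normal cells exposed to a range of compound concentrations for 72 h at 37 °C in 5% CO₂. Cells TCA-fixed and viability read by SRB protein staining, normalized to day-0 and negative-control OD. IC50 from non-linear regression; values are means of triplicate measurements.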
# MCF7 [4] = assay: Inhibition of colony formation in human MCF7 cells at 0.2 to 0.8 uM incubated for 72 hrs by crystal violet staining based assay; format: functional, cell-based; settings: dose microM 0.2-0.8, time 72.0 hrs
# How it was run: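 MCF-7 cells seeded at 3×10³ cells per well in 6-well plates. Exposed to 0, 0.2, 0.4 or 0.8 μM for 72 h, then grown one week in drug-free medium. Colonies stained with crystal violet and photographed.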
# MCF7 [5] = assay: Induction of apoptosis in human MCF7 cells assessed as late apoptotic cells at 0.4 uM incubated for 48 hrs by annexin V-FITC and propidium iodide staining based flow cytometry analysis (reference value: 9.2 %); format: functional
# MCF7 [6] = assay: Induction of apoptosis in human MCF7 cells assessed as necrotic cells at 0.2 uM incubated for 48 hrs by annexin V-FITC and propidium iodide staining based flow cytometry analysis (reference value: 0.3 %); format: functional
# [7] = biological target: Epidermal growth factor receptor (Homo sapiens, UniProt P00533); assay: Inhibition of EGFR (unknown origin) using FAM-labeled peptide as substrate incubated for 10 mins followed by substrate addition and measured after 1 hr by mobility shift assay
# How it was run: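 Mobility shift assay in 50 mM HEPES pH 7.5, 10 mM MgCl₂, 2 mM DTT, 0.0015% Brij35. Compound in 10-point DMSO dilution, run in duplicate. Enzyme preincubated with compound 10 min at room temperature. FAM-labeled peptide and ATP then added and reaction run at 28 °C for 1 h. Stopped with EDTA buffer; conversion turned into percent inhibition and fitted to a Hill equation for IC50.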
# [8] = biological target: Phosphatidylinositol 4,5-bisphosphate 3-kinase catalytic subunit gamma isoform (Homo sapiens, UniProt P48736); assay: Inhibition of PI3Kgamma (unknown origin) using lipid as substrate incubated for 15 mins followed by substrate addition and measured after 60 mins ADPGloTM reagent based assay
# How it was run: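 ADP-Glo luminescent readout of ADP formed. Isoforms tested: p110α/p85α, p110β/p85α, p120γ and p110δ/p85α, each in PI3K reaction buffer with lipid substrate. Enzyme preincubated with compound for 15 min at room temperature. Reaction started with 250 μM ATP stock and run 60 min at room temperature. ADP-Glo reagent added for 40 min, then detection reagent for 40 min. IC50 from normalized nonlinear dose–response fit.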
# MCF7 [9] = assay: Induction of apoptosis in human MCF7 cells assessed as late apoptotic cells at 0.8 uM incubated for 48 hrs by annexin V-FITC and propidium iodide staining based flow cytometry analysis (reference value: 9.2 %); format: functional
# Sequence of Phosphatidylinositol 4,5-bisphosphate 3-kinase catalytic subunit gamma isoform (P48736 whole entry, canonical isoform): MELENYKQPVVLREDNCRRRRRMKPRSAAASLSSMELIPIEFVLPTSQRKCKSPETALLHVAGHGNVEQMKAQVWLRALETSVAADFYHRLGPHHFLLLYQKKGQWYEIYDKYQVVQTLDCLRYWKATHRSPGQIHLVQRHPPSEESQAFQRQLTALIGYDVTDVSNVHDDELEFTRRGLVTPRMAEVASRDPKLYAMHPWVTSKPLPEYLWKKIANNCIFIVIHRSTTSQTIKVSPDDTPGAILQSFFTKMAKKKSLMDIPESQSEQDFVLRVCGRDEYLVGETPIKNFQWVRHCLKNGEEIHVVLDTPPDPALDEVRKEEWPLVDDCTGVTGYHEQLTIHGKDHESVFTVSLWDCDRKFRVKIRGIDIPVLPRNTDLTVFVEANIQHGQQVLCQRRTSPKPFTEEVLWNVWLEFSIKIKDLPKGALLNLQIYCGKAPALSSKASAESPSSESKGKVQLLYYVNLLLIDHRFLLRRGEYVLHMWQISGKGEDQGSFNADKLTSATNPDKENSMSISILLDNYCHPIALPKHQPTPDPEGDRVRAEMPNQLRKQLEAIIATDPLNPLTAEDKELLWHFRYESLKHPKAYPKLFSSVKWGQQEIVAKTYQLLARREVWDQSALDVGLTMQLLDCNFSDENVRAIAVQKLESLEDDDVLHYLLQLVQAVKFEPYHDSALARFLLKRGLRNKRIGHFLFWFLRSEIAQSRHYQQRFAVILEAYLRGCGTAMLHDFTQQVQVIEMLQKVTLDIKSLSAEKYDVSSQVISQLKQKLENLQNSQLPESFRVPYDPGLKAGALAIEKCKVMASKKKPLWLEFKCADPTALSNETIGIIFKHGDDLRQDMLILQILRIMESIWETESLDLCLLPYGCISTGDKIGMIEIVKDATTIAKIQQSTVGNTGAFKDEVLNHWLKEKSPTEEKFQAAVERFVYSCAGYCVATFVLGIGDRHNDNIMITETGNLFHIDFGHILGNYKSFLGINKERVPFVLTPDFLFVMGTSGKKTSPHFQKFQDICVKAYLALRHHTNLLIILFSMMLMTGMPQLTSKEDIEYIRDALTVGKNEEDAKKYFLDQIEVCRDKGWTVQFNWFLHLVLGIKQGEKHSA
# Sequence of Epidermal growth factor receptor (P00533 whole entry): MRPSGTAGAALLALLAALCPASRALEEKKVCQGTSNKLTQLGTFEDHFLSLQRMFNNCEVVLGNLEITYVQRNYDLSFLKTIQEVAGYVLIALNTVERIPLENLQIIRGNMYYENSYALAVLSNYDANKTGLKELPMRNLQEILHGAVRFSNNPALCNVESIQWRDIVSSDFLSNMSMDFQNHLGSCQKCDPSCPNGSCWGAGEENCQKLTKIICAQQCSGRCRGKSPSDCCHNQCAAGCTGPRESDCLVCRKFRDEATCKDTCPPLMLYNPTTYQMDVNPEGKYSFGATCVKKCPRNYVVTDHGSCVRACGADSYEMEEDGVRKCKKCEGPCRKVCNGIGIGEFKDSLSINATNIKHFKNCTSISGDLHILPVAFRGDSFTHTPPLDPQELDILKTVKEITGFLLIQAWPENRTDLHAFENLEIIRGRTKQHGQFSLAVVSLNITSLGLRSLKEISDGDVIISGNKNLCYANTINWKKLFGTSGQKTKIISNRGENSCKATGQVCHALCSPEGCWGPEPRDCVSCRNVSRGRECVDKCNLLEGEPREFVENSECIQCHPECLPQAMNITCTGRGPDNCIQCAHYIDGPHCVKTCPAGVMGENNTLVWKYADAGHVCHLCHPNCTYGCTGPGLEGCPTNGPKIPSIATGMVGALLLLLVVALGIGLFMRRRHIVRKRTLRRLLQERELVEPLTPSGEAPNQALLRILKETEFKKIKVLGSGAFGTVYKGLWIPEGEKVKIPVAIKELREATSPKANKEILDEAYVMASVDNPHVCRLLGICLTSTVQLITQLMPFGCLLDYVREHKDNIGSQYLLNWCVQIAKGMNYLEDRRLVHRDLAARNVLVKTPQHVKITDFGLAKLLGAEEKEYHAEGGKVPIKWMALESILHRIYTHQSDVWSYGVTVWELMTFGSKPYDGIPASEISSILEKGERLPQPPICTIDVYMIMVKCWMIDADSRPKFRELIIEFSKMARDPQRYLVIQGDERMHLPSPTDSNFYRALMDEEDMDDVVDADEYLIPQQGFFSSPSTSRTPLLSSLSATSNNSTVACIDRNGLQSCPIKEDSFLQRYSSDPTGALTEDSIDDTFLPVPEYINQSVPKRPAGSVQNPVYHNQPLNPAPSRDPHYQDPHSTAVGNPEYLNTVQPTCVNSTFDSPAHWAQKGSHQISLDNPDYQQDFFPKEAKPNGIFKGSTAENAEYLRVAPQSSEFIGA
smiles,measurement,setting,value
COc1ncc(-c2ccc3ncnc(Nc4cnn(CCO)c4)c3c2)cc1NS(=O)(=O)c1ccc(F)cc1F,Activity,MCF7 [1],Active
same,Activity,MCF7 [2],3.8%
same,Activity,MCF7 [3],Active
same,IC50,HUVEC,19.6 µM
same,inhibition,MCF7 [4],Dose-dependent effect
same,Activity,MCF7 [5],23.6%
same,Activity,MCF7 [6],2.2%
same,IC50,[7],> 10 µM
same,IC50,[8],0.00058 µM
same,Activity,MCF7 [9],22.7%
